# What was measured:
# Eubacterium sp. [1] = test: Antimicrobial activity against Eubacterium sp. assessed as percent susceptible isolates after 48 hrs by agar dilution method; type: functional
# Procedure, shortened: (§1)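 CLSI agar dilution (M11-A7); inoculum 10^5 CFU applied by replicator; plates incubated anaerobically 48 h at 37°C. For piperacillin-tazobactam, tazobactam held constant at 4 μg/ml.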
# Bacteroides ovatus [2] = test: Antimicrobial activity against Bacteroides ovatus assessed as percent susceptible isolates after 48 hrs by agar dilution method; type: functional
# Anaerococcus prevotii [3] = test: Antimicrobial activity against Anaerococcus prevotii after 48 hrs by agar dilution method; type: functional
# Procedure, shortened: (§2)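 MICs on clinical anaerobe isolates by the CLSI agar dilution method. Inoculum of 10^5 CFU applied with a Steers replicator. Plates incubated 48 h at 37°C in an anaerobic chamber.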
# Schaalia odontolytica [4] = test: Antimicrobial activity against Actinomyces odontolyticus assessed as percent resistant isolates after 48 hrs by agar dilution method; type: functional
# Procedure, shortened: (§3)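 CLSI agar dilution on recent Korean clinical anaerobe isolates. Inoculum 10^5 CFU per spot by replicator. Plates incubated in an anaerobic chamber at 37°C for 48 h. For piperacillin plus tazobactam, tazobactam was held constant at 4 μg/ml. Resistance and susceptibility rates derived from MICs.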
# [5] = tested on: Bifidobacterium adolescentis; test: Antimicrobial activity against Bifidobacterium adolescentis assessed as percent resistant isolates after 48 hrs by agar dilution method; type: functional; procedure, shortened: as §3
# Schaalia meyeri = test: Antimicrobial activity against Actinomyces meyeri assessed as percent susceptible isolates after 48 hrs by agar dilution method; type: functional
# Fusobacterium necrogenes = test: Antimicrobial activity against Fusobacterium necrogenes after 48 hrs by agar dilution method; type: functional; procedure, shortened: as §1
# Schaalia odontolytica [6] = test: Antimicrobial activity against Actinomyces odontolyticus after 48 hrs by agar dilution method; type: functional; procedure, shortened: as §2
# Bifidobacterium sp. [7] = test: Antimicrobial activity against Bifidobacterium sp. assessed as percent resistant isolates after 48 hrs by agar dilution method; type: functional; procedure, shortened: as §3
# Prevotella bivia = test: Antimicrobial activity against Prevotella bivia assessed as percent resistant isolates after 48 hrs by agar dilution method; type: functional; procedure, shortened: as §3
# Finegoldia magna [8] = test: Antimicrobial activity against Finegoldia magna assessed as percent susceptible isolates after 48 hrs by agar dilution method; type: functional; procedure, shortened: as §1
# Actinomyces israelii [9] = test: Antimicrobial activity against Actinomyces israelii assessed as percent susceptible isolates after 48 hrs by agar dilution method; type: functional
# [10] = tested on: Bacteroides thetaiotaomicron; test: Antimicrobial activity against Bacteroides thetaiotaomicron after 48 hrs by agar dilution method; type: functional; procedure, shortened: as §2
# Eubacterium sp. [11] = test: Antimicrobial activity against Eubacterium sp. assessed as percent resistant isolates after 48 hrs by agar dilution method; type: functional; procedure, shortened: as §3
# Anaerococcus prevotii [12] = test: Antimicrobial activity against Anaerococcus prevotii assessed as percent susceptible isolates after 48 hrs by agar dilution method; type: functional
# Finegoldia magna [13] = test: Antimicrobial activity against Finegoldia magna assessed as percent resistant isolates after 48 hrs by agar dilution method; type: functional; procedure, shortened: as §3
# Prevotella intermedia = test: Antimicrobial activity against Prevotella intermedia assessed as percent resistant isolates after 48 hrs by agar dilution method; type: functional; procedure, shortened: as §3
# Bifidobacterium sp. [14] = test: Antimicrobial activity against Bifidobacterium sp. assessed as percent susceptible isolates after 48 hrs by agar dilution method; type: functional; procedure, shortened: as §1
# Anaerococcus prevotii [15] = test: Antimicrobial activity against Anaerococcus prevotii assessed as percent resistant isolates after 48 hrs by agar dilution method; type: functional; procedure, shortened: as §3
# [16] = tested on: Parabacteroides distasonis; test: Antimicrobial activity against Bacteroides distasonis assessed as percent resistant isolates after 48 hrs by agar dilution method; type: functional; procedure, shortened: as §3
# [17] = tested on: Peptoniphilus asaccharolyticus; test: Antimicrobial activity against Peptoniphilus asaccharolyticus assessed as percent susceptible isolates after 48 hrs by agar dilution method; type: functional; procedure, shortened: as §1
# Actinomyces naeslundii [18] = test: Antimicrobial activity against Actinomyces naeslundii assessed as percent susceptible isolates after 48 hrs by agar dilution method; type: functional
# [19] = tested on: Bacteroides thetaiotaomicron; test: Antimicrobial activity against Bacteroides thetaiotaomicron assessed as percent resistant isolates after 48 hrs by agar dilution method; type: functional; procedure, shortened: as §3
# Hoylesella oralis [20] = test: Antimicrobial activity against Prevotella oralis after 48 hrs by agar dilution method; type: functional; procedure, shortened: as §1
# Fusobacterium varium = test: Antimicrobial activity against Fusobacterium varium after 48 hrs by agar dilution method; type: functional; procedure, shortened: as §1
# Bacteroides fragilis [21] = test: Antimicrobial activity against Bacteroides fragilis after 48 hrs by agar dilution method; type: functional; procedure, shortened: as §2
# Prevotella buccae [22] = test: Antimicrobial activity against Prevotella buccae assessed as percent resistant isolates after 48 hrs by agar dilution method; type: functional, Segatella buccae; procedure, shortened: as §3
# [23] = tested on: Bifidobacterium adolescentis; test: Antimicrobial activity against Bifidobacterium adolescentis assessed as percent susceptible isolates after 48 hrs by agar dilution method; type: functional
# [24] = tested on: Peptostreptococcus anaerobius; test: Antimicrobial activity against Peptostreptococcus anaerobius after 48 hrs by agar dilution method; type: functional; procedure, shortened: as §1
# Prevotella buccae [25] = test: Antimicrobial activity against Prevotella buccae after 48 hrs by agar dilution method; type: functional; conditions: Segatella buccae; procedure, shortened: as §1
# Phocaeicola vulgatus = test: Antimicrobial activity against Bacteroides vulgatus assessed as percent resistant isolates after 48 hrs by agar dilution method; type: functional; procedure, shortened: as §3
# Hoylesella oralis [26] = test: Antimicrobial activity against Prevotella oralis assessed as percent susceptible isolates after 48 hrs by agar dilution method; type: functional
# Procedure, shortened: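 CLSI agar dilution MIC testing of clinical isolates. 10^5 CFU spotted by replicator, plates incubated 48 h at 37°C in an anaerobic chamber. Susceptibility rates derived from the MICs.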
# [27] = tested on: Peptoniphilus asaccharolyticus; test: Antimicrobial activity against Peptoniphilus asaccharolyticus assessed as percent resistant isolates after 48 hrs by agar dilution method; type: functional; procedure, shortened: as §3
# Clostridioides difficile [28] = test: Antimicrobial activity against Clostridium difficile assessed as percent resistant isolates after 48 hrs by agar dilution method; type: functional
# Bacteroides ovatus [29] = test: Antimicrobial activity against Bacteroides ovatus assessed as percent resistant isolates after 48 hrs by agar dilution method; type: functional; procedure, shortened: as §3
# Parvimonas micra = test: Antimicrobial activity against Peptostreptococcus micros after 48 hrs by agar dilution method; type: functional; procedure, shortened: as §1
# Fusobacterium nucleatum = test: Antimicrobial activity against Fusobacterium nucleatum after 48 hrs by agar dilution method; type: functional; procedure, shortened: as §1
# Bifidobacterium sp. [30] = test: Antimicrobial activity against Bifidobacterium sp. after 48 hrs by agar dilution method; type: functional; procedure, shortened: as §2
# Schaalia odontolytica [31] = test: Antimicrobial activity against Actinomyces odontolyticus assessed as percent susceptible isolates after 48 hrs by agar dilution method; type: functional
# Actinomyces israelii [32] = test: Antimicrobial activity against Actinomyces israelii assessed as percent resistant isolates after 48 hrs by agar dilution method; type: functional; procedure, shortened: as §3
# Bacteroides fragilis [33] = test: Antimicrobial activity against Bacteroides fragilis assessed as percent susceptible isolates after 48 hrs by agar dilution method; type: functional
# [34] = tested on: Peptostreptococcus anaerobius; test: Antimicrobial activity against Peptostreptococcus anaerobius assessed as percent susceptible isolates after 48 hrs by agar dilution method; type: functional; procedure, shortened: as §3
# Eggerthella lenta = test: Antimicrobial activity against Eubacterium lentum after 48 hrs by agar dilution method; type: functional; procedure, shortened: as §1
# Actinomyces naeslundii [35] = test: Antimicrobial activity against Actinomyces naeslundii after 48 hrs by agar dilution method; type: functional; procedure, shortened: as §2
# [36] = tested on: Porphyromonas asaccharolytica; test: Antimicrobial activity against Porphyromonas asaccharolytica after 48 hrs by agar dilution method; type: functional; procedure, shortened: as §1
# Bacteroides caccae = test: Antimicrobial activity against Bacteroides caccae assessed as percent resistant isolates after 48 hrs by agar dilution method; type: functional; procedure, shortened: as §3
# Clostridioides difficile [37] = test: Antimicrobial activity against Clostridium difficile assessed as percent susceptible isolates after 48 hrs by agar dilution method; type: functional
# [38] = tested on: Parabacteroides distasonis; test: Antimicrobial activity against Bacteroides distasonis assessed as percent susceptible isolates after 48 hrs by agar dilution method; type: functional
smiles,measurement,setting,value
O=C(N[C@H](CO)[C@H](O)c1ccc([N+](=O)[O-])cc1)C(Cl)Cl [CHLORAMPHENICOL],Activity,Eubacterium sp. [1],92%
same,Activity,Bacteroides ovatus [2],98%
same,MIC50,Anaerococcus prevotii [3],4 µg/mL
same,MIC90,Anaerococcus prevotii [3],8 µg/mL
same,Activity,Schaalia odontolytica [4],0%
same,Activity,[5],0%
same,Activity,Schaalia meyeri,92%
same,MIC,Fusobacterium necrogenes,0.13 µg/mL
same,MIC,Schaalia odontolytica [6],1 µg/mL
same,MIC50,Schaalia odontolytica [6],1 µg/mL
same,MIC90,Schaalia odontolytica [6],2 µg/mL
same,Activity,Bifidobacterium sp. [7],0%
same,Activity,Prevotella bivia,0%
same,Activity,Finegoldia magna [8],100%
same,Activity,Actinomyces israelii [9],92%
same,MIC,[10],4 µg/mL
same,MIC50,[10],4 µg/mL
same,MIC90,[10],8 µg/mL
same,Activity,Eubacterium sp. [11],0%
same,Activity,Anaerococcus prevotii [12],93%
same,Activity,Finegoldia magna [13],0%
same,Activity,Prevotella intermedia,0%
same,Activity,Bifidobacterium sp. [14],92%
same,Activity,Anaerococcus prevotii [15],0%
same,Activity,[16],0%
same,Activity,[17],100%
same,Activity,Actinomyces naeslundii [18],92%
same,Activity,[19],0%
same,MIC50,Hoylesella oralis [20],4 µg/mL
same,MIC90,Hoylesella oralis [20],8 µg/mL
same,MIC,Fusobacterium varium,0.13 µg/mL
same,MIC50,Bacteroides fragilis [21],4 µg/mL
same,MIC90,Bacteroides fragilis [21],4 µg/mL
same,Activity,Prevotella buccae [22],0%
same,Activity,[23],92%
same,MIC50,[24],2 µg/mL
same,MIC90,[24],2 µg/mL
same,MIC50,Prevotella buccae [25],4 µg/mL
same,MIC90,Prevotella buccae [25],8 µg/mL
same,Activity,Phocaeicola vulgatus,0%
same,Activity,Hoylesella oralis [26],100%
same,Activity,[27],0%
same,Activity,Clostridioides difficile [28],0%
same,Activity,Bacteroides ovatus [29],0%
same,MIC50,Parvimonas micra,2 µg/mL
same,MIC90,Parvimonas micra,2 µg/mL
same,MIC,Fusobacterium nucleatum,0.13 µg/mL
same,MIC,Bifidobacterium sp. [30],1 µg/mL
same,MIC50,Bifidobacterium sp. [30],1 µg/mL
same,MIC90,Bifidobacterium sp. [30],2 µg/mL
same,Activity,Schaalia odontolytica [31],92%
same,Activity,Actinomyces israelii [32],0%
same,Activity,Bacteroides fragilis [33],98%
same,Activity,[34],100%
same,MIC,Eggerthella lenta,1 µg/mL
same,MIC50,Eggerthella lenta,1 µg/mL
same,MIC90,Eggerthella lenta,2 µg/mL
same,MIC,Actinomyces naeslundii [35],1 µg/mL
same,MIC50,Actinomyces naeslundii [35],1 µg/mL
same,MIC90,Actinomyces naeslundii [35],2 µg/mL
same,MIC,[36],0.13 µg/mL
same,Activity,Bacteroides caccae,0%
same,Activity,Clostridioides difficile [37],83%
same,Activity,[38],98%

# Source: ChEMBL document CHEMBL1671716, “Antimicrobial susceptibility patterns for recent clinical isolates of anaerobic bacteria in South Korea” (2010)
